In brackets after ≈: the same amount, converted by molar mass. Activity calls are given as the source filed them. The calls are words filed in the database; no cut-off is given here.
Assays:
Xenopus laevis [1] = assay: Anesthetic effect on Xenopus laevis tadpole assessed as loss of spontaneous motion measured for 30 seconds after 30 mins; assay type: functional, organism-based; conditions: 0.5 h
Method in brief: (§1)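 Xenopus tadpoles in groups of 10, in 30 mL pond water containing a range of compound concentrations, incubated 30 min to equilibrate. Water was then replaced with fresh pond water and recovery followed over 24 h.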

Equus caballus [2] = species: Equus caballus; assay: Binding affinity to horse spleen apoferritin by isothermal titration calorimetry
Method in brief: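 Sequential titrations were linked and corrected with ligand-into-buffer, buffer-into-protein and buffer-into-buffer controls. Heats were fitted to a single binding-site class, Hill slope fixed at 1; mean with 95% CI.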

Equus caballus [3] = species: Equus caballus; assay: Binding affinity to horse spleen apoferritin using 1-AMA by fluorescence competition assay
Method in brief: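 HSAF 7 μM with 7 μM 1-aminoanthracene in pH 7.4 PBS, titrated with compound 0–110 μM. Excitation 380 nm, emission 400–800 nm, baseline-corrected. Variable-slope Hill fit gave IC50 and Hill slope; KD obtained by Cheng–Prusoff correction for the 1-AMA competitor.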

[4] = biological target: T1, GABA-A receptor; alpha-1/beta-2/gamma-2 (Rattus norvegicus) (UniProt P18508+P62813+P63138); assay: Activation of rat alpha-1-beta-2-gamma-2L expressed in HEK293 cells assessed as potentiation of GABA-induced current at 0.3 to 3 uM by electrophysiological assay relative to control; assay type: cell-based
[5] = biological target: T1, GABA-A receptor; alpha-1/beta-2/gamma-2 (Rattus norvegicus); assay: Activation of rat alpha-1-beta-2-gamma-2L expressed in HEK293 cells at 30 uM by electrophysiological assay; assay type: cell-based
[6] = Binding affinity to horse spleen apoferritin using 1-AMA by fluorescence competition method
Xenopus laevis [7] = assay: Anesthetic effect on Xenopus laevis tadpole assessed as loss of startle reflex after 30 mins; assay type: functional, organism-based; conditions: 0.5 h; method in brief: as §1
[8] = Solubility of the compound in water; assay type: physicochemical
Method in brief: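 Extinction coefficient of the 368 nm diazirine band determined in methanol at known concentration; maximal concentration in distilled water then calculated from UV absorbance using that coefficient.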

[9] = Chemical stability of the compound assessed as half life in presence of UV irradiation; assay type: physicochemical
Method in brief: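 A 160 μM solution in distilled water in a 1 cm quartz cuvette was irradiated at 350 nm for 30 min. UV spectra were taken every 3 min to follow loss of the diazirine peak (368 nm); t1/2 reported with 95% CI.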

| Structure (SMILES) | EC50 (Xenopus laevis [1]) [nM] | Activity (Equus caballus [2]) [µM] | Activity (Equus caballus [3]) [µM] | fold change (FC) [4] | Activity [5] | Kd [6] [nM] | EC50 (Xenopus laevis [7]) [nM] | solubility [8] [µM] | half-life [9] [min] |
| --- | --- | --- | --- | --- | --- | --- | --- | --- | --- |
| CC(C)c1cccc(C(C)C)c1O [PROPOFOL] | 1100 | 4.8 | 12 | 9.3 | Active | 10000 | 2800 |  |  |
| CC(C)c1ccc(C2(C(F)(F)F)N=N2)cc1O | 1100 | 21 | 23 | 1.7 | inactive | 19000 | 3100 | 185 (≈ 45.2 µg/mL) | 34 |

Reference: ChEMBL document CHEMBL1212823, “m-Azipropofol (AziPm) a photoactive analogue of the intravenous general anesthetic propofol” (J Med Chem, 2010)
